Assay results: ChEMBL document CHEMBL1132452, “Synthesis and anticonvulsant activity of novel and potent 2,3-benzodiazepine AMPA/kainate receptor antagonists” (J Med Chem, 1999)

Experiments:
[1] = Relative lipophilicity of the compound; assay type: physicochemical; conditions: reversed-phase TLC, acetone/water 2:1
In short: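 Reversed-phase TLC on plates dried at 105 °C for 1 h. Mobile phase acetone/water 2:1 (v/v). Compound in CHCl3 (3 mg/mL), 1 µL spotted. Five runs, each with a different placement on the plate. Mean Rf converted by Rm = log[(1/Rf) − 1]; higher Rm means higher lipophilicity.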

[2] = organism: Mus musculus; assay: The compound was tested for locomotor deficit (rotarod test) in Swiss mice.
[3] = tested on: Mus musculus; assay: The compound was tested for Anticonvulsant activity against audiogenic seizures in DBA/2 mice in clonic phase. 15 min after ip administration.; assay type: functional; conditions: 0.25 h
In short: (§1)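 Time course in male DBA/2 mice (8–12 g, 22–25 days) after ip dosing in 30% DMSO/70% saline, with auditory stimulation at the stated time after injection. Groups of 10 mice per time point; clonic-phase ED50 (95% confidence limits) by Litchfield–Wilcoxon, at least 32 animals per value.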

[4] = organism: Mus musculus; assay: The compound was tested for Anticonvulsant activity against KA induced seizures in DBA/2 mice.; assay type: functional
[5] = tested on: Mus musculus; assay: The compound was tested for Anticonvulsant activity against audiogenic seizures in DBA/2 mice in clonic phase. 120 min after ip administration.; assay type: functional; conditions: 2 h; in short: as §1
[6] = tested on: Mus musculus; assay: The compound was tested for Anticonvulsant activity against audiogenic seizures in DBA/2 mice in clonic phase. 45 min after ip administration.; assay type: functional; conditions: 0.75 h; in short: as §1
[7] = tested on: Mus musculus; assay: The compound was tested for Anticonvulsant activity against audiogenic seizures in DBA/2 mice in clonic phase. 90 min after ip administration.; assay type: functional; conditions: 1.5 h; in short: as §1
[8] = tested on: Mus musculus; assay: The compound was tested for Anticonvulsant activity against audiogenic seizures in DBA/2 mice in clonic phase. 30 min after ip administration.; assay type: functional; conditions: 0.5 h; in short: as §1
[9] = organism: Mus musculus; assay: The compound was tested for Anticonvulsant activity against audiogenic seizures in DBA/2 mice after pretreatment with Aniracetam in clonic phase; assay type: functional
In short: (§2)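 Male DBA/2 mice (8–12 g, 22–25 days) given aniracetam 50 nmol icv 30 min before the ip compound (30% DMSO/saline), i.e. 60 min before auditory stimulation. Clonic or tonic phase incidence scored; ED50 by Litchfield–Wilcoxon, at least 32 animals.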

[10] = organism: Mus musculus; assay: The compound was tested for Anticonvulsant activity against audiogenic seizures in DBA/2 mice after pretreatment with Aniracetam in tonic phase.; assay type: functional; in short: as §2
[11] = organism: Mus musculus; assay: The compound was tested for Anticonvulsant activity against Pentylenetetrazole (PTZ) induced seizures in Swiss mice; assay type: functional
In short: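 Male Swiss mice (20–26 g, 42–48 days) pretreated ip with the compound in 30% DMSO/70% saline, then 45 min later PTZ 85 mg/kg (CD97) sc. Observed for 30 min; protection was absence of clonic spasms lasting at least 5 s. ED50 by Litchfield–Wilcoxon, at least 32 animals.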

[12] = organism: Mus musculus; assay: The compound was tested for Anticonvulsant activity against maximal electroshock (MES) induced seizures in Swiss mice.; assay type: functional
In short: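 Swiss mice given the compound ip in 30% DMSO/70% saline, then 45 min later ear-clip electroshock (50 mA, 20 ms pulses, 35 Hz, 400 ms). Protection was abolition of tonic hindlimb extension. Four to five doses, 8–10 mice each; ED50 by Litchfield–Wilcoxon.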

[13] = organism: Mus musculus; assay: The compound was tested for Anticonvulsant activity against AMPA induced seizures in DBA/2 mice in tonic phase; assay type: functional
[14] = tested on: Mus musculus; assay: The compound was tested for Anticonvulsant activity against audiogenic seizures in DBA/2 mice in clonic phase. 60 min after ip administration.; assay type: functional; conditions: 1 h; in short: as §1
[15] = organism: Mus musculus; assay: The compound was tested for Anticonvulsant activity against audiogenic seizures in DBA/2 mice in tonic phase; assay type: functional
In short: (§3)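 Male DBA/2 mice (8–12 g, 22–25 days), groups of 10 per dose, given the compound ip in 30% DMSO/70% saline at doses within 3.3–200 µmol/kg. Sound stimulation 30 min later; latency and incidence of seizure phases scored. ED50 per phase by Litchfield–Wilcoxon, at least 32 animals per value.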

[16] = organism: Mus musculus; assay: The compound was tested for Anticonvulsant activity against AMPA induced seizures in DBA/2 mice clonic phase.; assay type: functional
[17] = organism: Mus musculus; assay: The compound was tested for Anticonvulsant activity against audiogenic seizures in DBA/2 mice in clonic phase; assay type: functional; in short: as §3

| Rm [1] | Structure (SMILES) | TD50 [2] [µM/kg] | ED50 [3] [µmol/kg] | ED50 [4] [µmol/kg] | ED50 [5] [µmol/kg] | ED50 [6] [µmol/kg] | ED50 [7] [µmol/kg] | ED50 [8] [µmol/kg] | ED50 [9] [µmol/kg] | ED50 [10] [µmol/kg] | ED50 [11] [µmol/kg] | ED50 [12] [µmol/kg] | ED50 [13] [µmol/kg] | ED50 [14] [µmol/kg] | ED50 [15] [µmol/kg] | ED50 [16] [µmol/kg] | ED50 [17] [µmol/kg] |
| --- | --- | --- | --- | --- | --- | --- | --- | --- | --- | --- | --- | --- | --- | --- | --- | --- | --- |
| -0.213 | Nc1cccc(C2=NN=C(S)Cc3cc4c(cc32)OCO4)c1 | 53.7 | 32.6 | 18.6 | > 50 | 15.2 | 45.2 | 16.7 | 65.2 | 85.9 | 40.2 | 30.9 | 26.2 | 22.4 | 8.88 | 32.8 | 16.7 |
| -0.459 | CNC(=O)N1N=C(c2ccc(N)cc2)c2cc3c(cc2CC1=O)OCO3 | 48.6 | 14.3 | 8.61 | 40.8 | 12.1 | 19.4 | 12.4 | 33.9 | 31 | 16.3 | 18.6 | 10.3 | 13 | 8.7 | 18.6 | 12.4 |
| -0.075 | CCCCNC(=O)N1N=C(c2cccc(N)c2)c2cc3c(cc2CC1=O)OCO3 | 56.2 |  |  |  |  |  |  |  |  | 36.4 | 26.6 |  |  | 12.7 |  | 18.1 |
| -0.441 | CNC(=O)N1N=C(c2cccc(N)c2)c2cc3c(cc2CC1=O)OCO3 | 48.9 |  |  |  |  |  | 13.6 |  |  | 19.6 | 21.4 |  |  | 11.2 |  | 13.6 |
| -0.185 | SC1=NN=C(c2ccccc2)c2cc3c(cc2C1)OCO3 | 97.1 |  |  |  |  |  | 23.8 |  |  | 80.3 | 37.8 |  |  | 18.8 |  | 23.8 |
| -0.11 | CCCCNC(=O)N1N=C(c2ccc(N)cc2)c2cc3c(cc2CC1=O)OCO3 | 108 |  |  |  |  |  |  |  |  | > 100 | 79.7 |  |  | 32.6 |  | 38.7 |
| -0.215 | O=C1Cc2cc3c(cc2C(c2ccccc2)=NN1)OCO3 | 159 |  |  |  |  |  | 43.3 |  |  | 78 | 42.6 |  |  | 40.6 |  | 43.3 |

| Structure (SMILES) | Rm [1] | TD50 [2] [µM/kg] | ED50 [3] [µmol/kg] | ED50 [4] [µmol/kg] | ED50 [5] [µmol/kg] | ED50 [6] [µmol/kg] | ED50 [7] [µmol/kg] | ED50 [8] [µmol/kg] | ED50 [9] [µmol/kg] | ED50 [10] [µmol/kg] | ED50 [11] [µmol/kg] | ED50 [12] [µmol/kg] | ED50 [13] [µmol/kg] | ED50 [14] [µmol/kg] | ED50 [15] [µmol/kg] | ED50 [16] [µmol/kg] | ED50 [17] [µmol/kg] |
| --- | --- | --- | --- | --- | --- | --- | --- | --- | --- | --- | --- | --- | --- | --- | --- | --- | --- |
| CC1=NN=C(c2ccc(N)cc2)c2cc3c(cc2C1)OCO3 [GYKI-52466] | -0.404 | 76.1 | 10.8 | 27.8 | > 50 | 37.2 | > 50 |  |  |  |  |  |  |  |  |  |  |
